95 molecules from ChEMBL document CHEMBL4513216, “Probing the Open Global Health Chemical Diversity Library for Multistage-Active Starting Points for Next-Generation Antimalarials” (ACS Infect Dis, 2020) can be followed below.

The nature of the data set: Toxicity liver stage against HepG2, at 10uM. The format is cell-based. As to conditions: human, HepG2-A16-CD81EGFP cells; read-out: INHIBITION
On the set-up: test concentration 10 uM, cell line HepG2-A16-CD81EGFP. The method, boiled down: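 Uninfected HepG2-A16-CD81EGFP cells, 3 × 10^3 per well, 1536-well, plated on prespotted compound at 10 μM final, parasite-free screening media added to match infected plates; puromycin 10 μM positive, DMSO 0.5% negative; run in parallel with 48 h PbLuc assay at 37 °C, 5% CO2; viability by CellTiter-Glo luminescence, normalized to controls.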

As for `Cc1cc(C)n(CCC2CC(=O)Nc3cc4[nH]ncc4cc32)n1` (stereo not given), the cytotoxicity at 10 µM is -6.17%. In the case of `CC(C)N1CCc2ncn(C(C)C)c2C1C(=O)N1CCN(C)CC1` (stereo not given) it was -0.849%; in that of `CSc1ccc(CNC(=O)Cc2c(C)n[nH]c2C)cc1`, 4.16%.

For `CC1c2ncc(Cn3cccn3)n2CCN1c1ncccn1` (stereo not given), the cytotoxicity at 10 µM is -108%.

Regarding `Cc1ncnc2c1CCN(C(=O)c1ccnnc1)CC2`, the cytotoxicity at 10 µM is 9.9%.

Consider `COCCN1CCCCC12CC(=O)N(c1ccccc1OC)C2` (stereo not given), for which the cytotoxicity at 10 µM was -92.6%.

As for `O=C(NCc1cc(C2CC2)n(C2CCCC2)n1)C1CC1`, the cytotoxicity at 10 µM was found to be 2.16%. In the case of `O=S(=O)(N1CCCC1)N1CC[C@H](c2ccccc2)[C@H]2NCCCC[C@H]21` it was -25.1%; in that of `Cc1ccc(C)c(C(O)CN(C)Cc2nnc3ccccn23)c1` (stereo not given), -13.8%. With `O=C(O)CNc1cc(-c2nccnc2N2CCCC2)c2cc[nH]c2n1` the figure was 4.9%; with `CN(Cc1ccsc1)C(=O)Nc1ccc(S(C)(=O)=O)nc1`, 3.28%; with `Cn1ccc(C(=O)N2CCC(Cc3cnc4[nH]ccc4c3)CC2)n1`, 8.77%. For the molecule `CC(C)(NCC(=O)NCC1CC1)c1ccc2c(c1)OCCO2`, the cytotoxicity at 10 µM was -9.8%. On to `Cc1nnc(N2C[C@H]3OCC[C@H]3[C@H](C(=O)NCC3CC3)C2)s1`, for which the cytotoxicity at 10 µM was determined as 2.03%. With `Cc1nn(C)c(C)c1-c1c(-c2ccccc2)ncn1[C@H](CO)C(=O)O` the figure was -2.34%; with `C[C@]1(O)CCN(Cc2nccs2)C[C@@H]1Oc1cccc(F)c1`, -0.779%; with `O=c1oc(-c2cccs2)nn1CC(O)c1ccccc1` (stereo not given), 21.3%.

With `CCN1CCC2(CC1)C(=O)N(c1ccc(C)nc1)CCN2CC(C)C`, the cytotoxicity at 10 µM stood at 16.4%. In the case of `O=C1NCCCN1Cc1nc(-c2ccc(N3CCCCC3)cc2)no1` it was 3.24%.

In the case of `Cc1csc(N2CCN(CCCN3CCCC3=O)CC2)n1`, the cytotoxicity at 10 µM turned out to be 3.92%. Turning to `COc1ccccc1CNC(=O)CN(C)C(C)c1ccon1` (stereo not given), the cytotoxicity at 10 µM was -4.29%. `O=C1CN(C(=O)c2ccc(F)cc2)CC(O)CN1Cc1cccs1` (stereo not given): the cytotoxicity at 10 µM is -67.7%. With `O=C(O)c1cc(S(=O)(=O)N2CCOc3ccccc32)ccc1F` the figure was -2.94%. As to `Cc1nn(C)c(C)c1C1CCCN1C(=O)CCCc1ccccn1` (stereo not given), the cytotoxicity at 10 µM came to 2.43%.

`O=C(COCc1ccccc1)Nc1ccccn1`: the cytotoxicity at 10 µM is -27.7%. In the case of `COc1ccc(Cl)cc1C(=O)NC(CC(=O)O)c1cccs1` (stereo not given) it was -6.16%; in that of `CCOC(=O)CC(c1cccc(OC)c1OC)c1c(C)[nH][nH]c1=O` (stereo not given), 0.0535%; in that of `COc1cccc(CNC(C)C)c1OCc1ccc(C)cc1`, 0.438%. For the molecule `COCc1nc(CN2CCOC(CNc3cccnn3)C2)cs1` (stereo not given), the cytotoxicity at 10 µM is -4.71%.

Regarding `CCCC1CCN(C(=O)c2coc(COc3ccc(OC)cc3)n2)C1` (stereo not given), the cytotoxicity at 10 µM is -0.551%. Regarding `COCCn1cc(NC(=O)NC(C)CCc2ccccc2)ccc1=O` (stereo not given), the cytotoxicity at 10 µM was 3.4%. As to `CC(C)NC(=O)C1CN(Cc2cccs2)Cc2ccnn2C1` (stereo not given), the cytotoxicity at 10 µM is -1.89%. As for `COCCC(=O)N1CCOCC2(CCN(Cc3cccs3)C2)C1` (stereo not given), the cytotoxicity at 10 µM was -7.83%.

In the case of `CCOCC1CN(C(=O)N(C)C)Cc2nnn(CC3CC3)c21` (stereo not given), the cytotoxicity at 10 µM is -6.26%.

As to `CNc1cc(C)nc(-c2cc(NCCO)nc3[nH]ccc23)n1`, the cytotoxicity at 10 µM was 5.85%. With `CCC1(CC)CC(=O)N(CC(O)c2cccc(F)c2)C1=O` (stereo not given), the cytotoxicity at 10 µM was -3.43%. Take `O=C(CC1=CSC2=NCCN12)N1CCCC(CCc2cccc(F)c2)C1` (stereo not given): the cytotoxicity at 10 µM was found to be 5.21%. With `Cc1ccc(N2CC[C@@H]3[C@@H]2CCN3C(=O)c2cscn2)nn1` the figure was 5.38%; with `CNC(=O)N1CC[C@@H]2CN(Cc3cccc(Cl)c3)S(=O)(=O)[C@@H]2CC1`, 0.748%. With `c1ccc(C2CN(c3ncnc4[nH]cnc34)CCO2)cc1` (stereo not given), the cytotoxicity at 10 µM came out at 9.42%. With `COCC1CN(C(=O)Nc2cc(Cl)ccc2F)CCO1` (stereo not given) the figure was 10.7%; with `CC(=O)N[C@H]1C[C@@H](c2nc(-c3ccc4c(c3)OCO4)no2)N(C)C1`, -2.92%; with `Cc1nn2c(N3CCC(C#N)CC3)cc(-c3ccccc3)nc2c1C`, -8.6%. Regarding `Cc1noc(CCNC(=O)NCc2ccc(OC3CCCC3)cc2)n1`, the cytotoxicity at 10 µM came to 13.2%.

Take `Cc1nc(CN2CCCC(NCc3cccc(C(N)=O)c3)C2)no1` (stereo not given): the cytotoxicity at 10 µM is -14.5%. As for `Cc1ncc2c(n1)CN(CC(=O)Nc1c(C)nn(C)c1C)CC2`, the cytotoxicity at 10 µM is -11.1%. In the case of `CN(CCNC(=O)N1CCCC1)C(=O)OC(C)(C)C`, the cytotoxicity at 10 µM turned out to be 3.97%.

On to `Cc1csc(C2CCCN(C(=O)c3c(C)nn4cccnc34)C2)n1` (stereo not given), for which the cytotoxicity at 10 µM is -10.4%.

As to `c1coc(CN2CCCC3(COCCN(Cc4c[nH]nn4)C3)C2)c1` (stereo not given), the cytotoxicity at 10 µM was -12.2%. With `CCN(CC)c1ccc2ccc(C(=O)N3CCCCO3)cn12` the figure was 5.33%; with `Cn1cc(C(=O)NCC2CCN(C(=O)NCC(F)(F)F)CC2)cn1`, -3.68%. In the case of `OCC1N(Cc2ccc(F)cc2)C2CCC1(O)CC2` (stereo not given) it was 8.05%. Turning to `O=C(NC1CC1)C1CCN(c2snc3ccccc23)CC1`, the cytotoxicity at 10 µM was -5.43%.

In the case of `CCC[C@@H]1CN(Cc2c[nH]nc2-c2ccc(F)cc2)C[C@H]1NS(C)(=O)=O`, the cytotoxicity at 10 µM was determined as 3.25%. In the case of `c1cc(CN2CCOCC3(CCN(CC4CCOCC4)CC3)C2)ccn1`, the cytotoxicity at 10 µM was -82.6%. With `COc1cccc2cc(CNC(=O)N3CCC(C(N)=O)CC3)oc12` the figure was -6.13%.

Regarding `Cc1csc(N2CCN(CC(=O)Nc3cc(C)nn3C)CC2C)n1` (stereo not given), the cytotoxicity at 10 µM is -10.2%.

In the case of `CN(C)CCn1c([C@H]2CCCO2)cc2cccnc21`, the cytotoxicity at 10 µM came to 17.1%.

On to `O=C(NS(=O)(=O)c1c(Cl)cccc1Cl)c1cccc2c1OCCO2`, for which the cytotoxicity at 10 µM turned out to be 0.582%.

Consider `Cc1ncc2c(n1)CN(CCOc1ccc3c(c1)CCC(=O)N3)CC2`, for which the cytotoxicity at 10 µM was -8.12%. With `O=C(CCc1nc(Cl)n[nH]1)NC1CCCN(C2Cc3ccccc3C2)C1` (stereo not given) the figure was -18.9%; with `CN(CC(C)(CO)CO)C(=O)Nc1cc(F)cc(F)c1`, 0.669%. In the case of `CCSc1cc(C(=O)NCCc2nnc(-c3ccco3)[nH]2)ccn1` it was 6.14%. In the case of `O=C(C1CCCCC1)N1CCC(n2nc(-c3ccco3)ccc2=O)CC1` it was -16.6%; in that of `Cc1ccc(C(C(=O)NCCc2nc(C)cc(=O)[nH]2)N(C)C)cc1` (stereo not given), 1.92%. With `CCCN(c1ccccc1C(=O)O)S(=O)(=O)c1cccc2cccnc12`, the cytotoxicity at 10 µM is -3.89%. In the case of `O=C(Nc1cccnc1)[C@@H]1C[C@H]2OCC[C@H]2N(Cc2nccs2)C1` it was 5.02%; in that of `COCCn1ccc2c(NC(=O)C(C)C)cccc21`, 1.01%.

As for `CCN(CC)c1nc(Nc2cccc(C(C)O)c2)nc2ccccc12` (stereo not given), the cytotoxicity at 10 µM is 37.6%. For `O=C(CCCn1nnc(-c2ccc(F)cc2)n1)N1CCOCC(CO)C1` (stereo not given), the cytotoxicity at 10 µM turned out to be 16.2%. With `CC(C)CNC(=O)C1(Cc2ccccc2-c2cccs2)CCNC1` (stereo not given) the figure was -31.2%; with `COc1ccc(OCC(O)CN2CCN(c3nccs3)CC2)cc1` (stereo not given), -3.82%. With `CC(C)(C(=O)N1CCCC(OCc2cccnc2)C1)n1cccc1` (stereo not given) the figure was -4.06%.

For the molecule `CCOCC1CN(S(C)(=O)=O)Cc2nn(C)cc21` (stereo not given), the cytotoxicity at 10 µM is -95.9%. In the case of `Cc1cc2n(n1)[C@@H](C(F)(F)F)C[C@@H](C1CCCN(C(=O)C(C)C)C1)N2` (stereo not given in full) it was -22.1%; in that of `c1ccc(CO[C@@H]2CO[C@@]3(CCN(Cc4ccccn4)C3)C2)nc1`, -9.62%.

For `COCCN1CCC(CN(CC2CCCO2)C(=O)CCC(F)(F)F)CC1` (stereo not given), the cytotoxicity at 10 µM stood at 2.13%.

Take `Cc1ncc(CN2CCOCC2)c2cc(C(=O)c3ccc(Br)cc3)oc12`: the cytotoxicity at 10 µM was 3.54%. With `O=C(c1ccc(-c2ccccc2)[nH]c1=O)N1CCCn2ncnc21` the figure was 1.46%. With `CS(=O)(=O)N[C@@H]1CN(C(=O)c2ccccn2)C[C@@H]2CCCO[C@@H]21` the figure was -74.8%. With `COCCNC(=O)c1ccc(NCc2c(C)noc2C)cc1Cl` the figure was 0.678%. Regarding `COc1cc(N2C[C@@H]3COC[C@]3(COc3ccccn3)C2)ncn1`, the cytotoxicity at 10 µM came to 1.35%. `O=C1CCC2(CCN(Cc3ccoc3)CC2)N1OCc1ccccc1F`: the cytotoxicity at 10 µM was 2.37%.

For `Cc1cc(C)n(-c2ccc(CNCc3ccc(F)c(F)c3)cn2)n1`, the cytotoxicity at 10 µM is -8.77%.

For the molecule `C[C@@H]1CN(C(=O)c2ccncc2)CC[C@@]1(O)C1CCOCC1`, the cytotoxicity at 10 µM was determined as 0.301%.

For `CN(Cc1ccccn1)C1CCCN(c2cccnn2)C1` (stereo not given), the cytotoxicity at 10 µM is -13.4%. As for `CN1CCc2nc3cc(C(=O)NCc4cccs4)ccc3c(=O)n2CC1`, the cytotoxicity at 10 µM is 0.207%. `CCOC(C)C(=O)N(C)C1CCN(c2ccc(OC)cc2)CC1` (stereo not given): the cytotoxicity at 10 µM is -1.57%. In the case of `CN(c1ccc(Cl)c(C(=O)NCCCN2CCOCC2)c1)S(C)(=O)=O` it was 1.05%. With `CCCn1cc(C(=O)N(C)Cc2nc(-c3ccccn3)no2)c(C)n1` the figure was 0.334%. In the case of `CC(c1cccnc1)N1CCN(CCO)CC1` (stereo not given), the cytotoxicity at 10 µM is -3.21%. With `Cn1cc(CN2CCCC3(COCCN(Cc4c[nH]nn4)C3)C2)cn1` (stereo not given) the figure was -0.501%; with `Cc1cnn(CC2CN(CCS(=O)(=O)C(F)(F)F)CCO2)c1` (stereo not given), 2.5%. In the case of `COC(=O)CNC(=O)c1cn(Cc2ccccc2F)nn1` it was 4.98%. As to `Cc1nc(N2CCOCC2)nc2c1CCN(Cc1cccnc1)CC2`, the cytotoxicity at 10 µM was -0.368%.
